In ChEMBL document CHEMBL1687753, “Mitochondrial DNA depletion and respiratory chain activity in primary human subcutaneous adipocytes treated with nucleoside analogue reverse transcriptase inhibitors” (Antimicrob Agents Chemother, 2010):
Activity calls are given as the source filed them. The calls are words filed in the database; no cut-off is given here.

Key:
[1] = Toxicity in human subcutaneous preadipocytes assessed as decrease of PPARgamma expression at 0.1 uM after 18 days by RT-PCR analysis; assay type: cell-based; details: 432 h
Outline: (§1)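 Differentiating preadipocytes were harvested at day 18. RNA from three plates was pooled and reverse transcribed, and qRT-PCR was run with 42 cycles of 94/55/72°C. Values were normalized to transferrin receptor or beta-actin by standard curve. Triplicates from three independent experiments.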

[2] = Toxicity in human subcutaneous preadipocytes assessed as effect on mitochondrial membrane potential at 3 uM after 30 days using JC-1 red/green fluorescence dye by flow cytometry analysis; assay type: cell-based; details: 720 h
Outline: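 Pooled primary human subcutaneous preadipocytes (passage ≤4) were differentiated with drug or DMSO vehicle from day 0 and cultured 30 days. Staining with the JC-1 kit was followed by flow cytometry, and the JC-1 red/green fluorescence intensity ratio was used as the membrane potential read-out. CCCP served as the depolarization control. Three independent experiments, means ± SEM.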

[3] = Toxicity in human subcutaneous preadipocytes assessed as decrease of mitochondrial DNA copy number per cell at 3 uM after 60 days by RT-PCR analysis; assay type: cell-based; design: scale not given: the % may be the effect or the level left; details: 1440 h
Outline: (§2)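 mtDNA content of differentiated preadipocytes at day 30 or 60 of drug exposure was measured by real-time quantitative PCR with human-specific primers. Absolute copy numbers came from serial dilutions of plasmid standards. Three independent experiments.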

[4] = Toxicity in human subcutaneous preadipocytes assessed as effect on mitochondrial mass at 3 uM after 30 days using […] by flow cytometry analysis; assay type: cell-based; details: 720 h
[5] = Toxicity in fully differentiated human subcutaneous preadipocytes assessed as cell death at 3 uM after 30 days using […] by conventional fluorescence microscopy; details: 720 h
Outline: (§3)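 Trypan blue exclusion counted by microscopy at each medium change every fifth day during 30 days of drug exposure in differentiating pooled preadipocytes. Final viability was calculated by excluding the cumulative percentage of dead cells. Five independent experiments.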

Homo sapiens [6] = assay: Inhibition of electron transport protein complex 5 in human subcutaneous preadipocytes at 3 uM after 30 to 60 days by photometric analysis; assay type: cell-based
Outline: (§4)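 Pooled primary human abdominal subcutaneous preadipocytes induced to differentiate with drug (DMSO vehicle, ≤0.1%) added at day 0 and kept to day 30 or 60. Cells sonicated twice for 10 s; substrates added to lysates and conversion by complexes I+III, II+III, IV, V and citrate synthase read photometrically at 37°C. Three independent experiments.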

[7] = Toxicity in human subcutaneous preadipocytes assessed as decrease of mitochondrial DNA abundance at 3 uM after 60 days by RT-PCR analysis; assay type: cell-based; details: 1440 h; outline: as §2
[8] = Toxicity in human subcutaneous preadipocytes assessed as decrease of cell cultures at 3 uM after 30 days using oil red O fluorescence staining by conventional fluorescence microscopy; assay type: cell-based; details: 720 h
Outline: (§5)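 On day 30 of differentiation with drug present from day 0, cells were fixed in 10% formalin and stained with 0.21% oil red O. Staining was viewed by fluorescence and light microscopy. For quantification, dye was extracted with isopropanol and read at 495 nm, also adjusted for viable cell number. Five independent experiments.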

[9] = Toxicity in human subcutaneous preadipocytes assessed as triacylglyceride droplets at 3 uM after 30 days using oil red O fluorescence staining by conventional fluorescence microscopy; assay type: cell-based; details: 720 h
Outline: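 Preadipocytes were differentiated with a hormone cocktail (IBMX for the first 7 days, dexamethasone, insulin, indomethacin; high-glucose DMEM for days 0–18), with drug or vehicle present from day 0 to day 30. Cells were fixed in 10% formalin, stained with 0.21% oil red O in 60% isopropanol, and imaged by fluorescence microscopy. Quantification was by isopropanol extraction at 495 nm, optionally adjusted for viable cells.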

[10] = Toxicity in human subcutaneous preadipocytes assessed as decrease of C/EBPalpha expression at 3 uM after 18 days by RT-PCR analysis; assay type: cell-based; details: 432 h; outline: as §1
[11] = Toxicity in human subcutaneous preadipocytes assessed as acquisition of adipocyte shape at 3 uM after 30 days using oil red O fluorescence staining by conventional fluorescence microscopy; assay type: cell-based; details: 720 h; outline: as §5
[12] = Toxicity in human subcutaneous preadipocytes assessed as cell death at 3 uM after 30 days using […]; assay type: cell-based; details: 720 h; outline: as §3
Homo sapiens [13] = assay: Inhibition of electron transport protein complex 1/3 in human subcutaneous preadipocytes at 3 uM after 30 to 60 days by photometric analysis; assay type: cell-based; outline: as §4
Homo sapiens [14] = assay: Inhibition of citrate synthase in human subcutaneous preadipocytes at 3 uM after 30 to 60 days by photometric analysis; assay type: cell-based; outline: as §4
[15] = Toxicity in human subcutaneous preadipocytes assessed as decrease of insulin-sensitizing adipokine expression at 3 uM after 30 days by RT-PCR analysis; assay type: cell-based; details: 720 h
Outline: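 Adiponectin mRNA at day 30 was measured by qRT-PCR normalized to transferrin receptor or beta-actin, using pooled RNA and cDNA. Triplicates from three independent experiments.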

[16] = Toxicity in human subcutaneous preadipocytes assessed as decrease of PPARgamma expression at 3 uM after 18 days by RT-PCR analysis; assay type: cell-based; details: 432 h; outline: as §1
[17] = Toxicity in human subcutaneous preadipocytes assessed as decrease of cell viability measured every 5 days at 3 uM after 30 days using […]; assay type: cell-based; details: 720 h; outline: as §3
[18] = Toxicity in human subcutaneous preadipocytes assessed as decrease of C/EBPalpha expression at 0.1 uM after 18 days by RT-PCR analysis; assay type: cell-based; details: 432 h; outline: as §1
Homo sapiens [19] = assay: Inhibition of electron transport protein complex 2/3 in human subcutaneous preadipocytes at 3 uM after 30 to 60 days by photometric analysis; assay type: cell-based; outline: as §4
[20] = Toxicity in human subcutaneous preadipocytes assessed as decrease of adiponectin expression at 3 uM after 30 days by ELISA; assay type: cell-based; details: 720 h
Outline: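 Adiponectin secreted into the medium over days 25 to 30 of drug exposure in differentiating preadipocytes was measured by sandwich ELISA of culture supernatant. Three independent experiments.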

[21] = Toxicity in human subcutaneous preadipocytes assessed as decrease of mitochondrial DNA abundance at 3 uM after 30 days by RT-PCR analysis; assay type: cell-based; details: 720 h; outline: as §2
Homo sapiens [22] = assay: Inhibition of electron transport protein complex 4 in human subcutaneous preadipocytes at 3 uM after 30 to 60 days by photometric analysis; assay type: cell-based; outline: as §4

## Cc1cn([C@H]2C=C[C@@H](CO)O2)c(=O)[nH]c1=O [STAVUDINE]
[1]
  Activity: Non-toxic
[2]
  Activity: Non-toxic
[3]
  Activity: 50%
[4]
  Activity: Non-toxic
[5]
  Activity: Toxic
Homo sapiens [6]
  inhibition: inactive
[7]
  Activity: Toxic
[8]
  Activity: Toxic
[9]
  Activity: Non-toxic
[10]
  Activity: Non-toxic
[11]
  Activity: Non-toxic
[12]
  Activity: Toxic
Homo sapiens [13]
  inhibition: inactive
Homo sapiens [14]
  inhibition: inactive
[15]
  Activity: Non-toxic
[16]
  Activity: Non-toxic
[17]
  Activity: Toxic
[18]
  Activity: Non-toxic
Homo sapiens [19]
  inhibition: inactive
[20]
  Activity: Non-toxic
[21]
  Activity: Toxic
Homo sapiens [22]
  inhibition: inactive
